Screening results (PubChem)
NPY-Y2 antag: NPY-Y2 (human) receptor antagonism; 140,000 compounds, 0.99% hits; inhibition, % at 2.7 µM; P49146; NPY-Y2 expressing cells, antagonist mode; AID 793; in the data active = inhibition above about 17%;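 note: 0% = vehicle with agonist challenge and 100% = reference antagonist with challenge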
Target sequence (P49146 whole entry, looked up): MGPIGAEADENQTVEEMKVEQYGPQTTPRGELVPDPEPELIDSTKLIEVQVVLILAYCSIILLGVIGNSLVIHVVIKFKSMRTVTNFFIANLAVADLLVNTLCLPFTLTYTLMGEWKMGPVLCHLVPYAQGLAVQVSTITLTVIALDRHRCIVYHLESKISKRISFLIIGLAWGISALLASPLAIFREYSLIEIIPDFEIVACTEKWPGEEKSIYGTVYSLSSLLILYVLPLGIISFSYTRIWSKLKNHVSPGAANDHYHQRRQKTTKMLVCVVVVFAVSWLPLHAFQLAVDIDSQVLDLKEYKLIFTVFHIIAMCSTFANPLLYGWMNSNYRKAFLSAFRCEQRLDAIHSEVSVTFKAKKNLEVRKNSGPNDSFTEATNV
NPY-Y1 antag: NPY-Y1 (human) receptor antagonism; P25929; HEK293-CNG Y1 cells, membrane potential fluorescence; NPY at EC95, then isoproterenol; inhibition, % at 3.6 µM; 200,000 compounds, 1% hits; AID 1040;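 active = inhibition above the campaign mean inhibition of all tested compounds plus 3 SD, cut at about 20% in these data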;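 note: 0% = DMSO wells given NPY plus isoproterenol and 100% = isoproterenol alone without NPY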
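Assay system: HEK293 cells with Y1 receptor plus CNG channel | Probe or stimulus: NPY (25 nM), isoproterenol (1 µM), Ro 20-1724 (25 µM) | Timing: Compound incubation 1 h at room temperature, readout 45 min post-stimulation | Measured by: Membrane-potential fluorescent dye readout | Benchmarks: High control isoproterenol alone, low control NPY with isoproterenol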
NPY1 pot ag: potentiates or activates human NPY-Y1 receptor | 220,000 compounds, 0.37% hits | NPY-Y1 expressing cells, potentiator/agonist activation | AID 1304 | P25929 | activation, % at 3.6 µM; in the data active = activation above about 33%, passing the limit was not always enough;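 note: cells stimulated with NPY at EC10 then isoproterenol at EC100; 0% = low agonist plus stimulus and 100% = saturating agonist plus stimulus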
NPY-Y2 PAM-ag: potentiates or activates human NPY-Y2 receptor | P49146 | AID 1359 | cells expressing NPY-Y2, potentiator/agonist read-out | 220,000 compounds, 0.45% hits | activation, % at 3.6 µM; in the data active = activation above about 27%;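 note: cells stimulated with NPY near EC25 plus isoproterenol at EC100; 0% = vehicle plus submaximal agonist and 100% = vehicle plus saturating agonist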
NPY-Y1 antag ct: antagonizes human NPY-Y1, counter-screen to NPY-Y2 antagonists | 710 compounds, 19% hits | shares compounds with NPY-Y2 antag | cell-based NPY-Y1 antagonism counterscreen | inhibition, % at 3.6 µM; in the data active = inhibition above about 20%;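 note: cells challenged with NPY then isoproterenol with cAMP sensed through a CNG channel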
NPY-Y2 ant conf: confirmation of human neuropeptide Y receptor Y2 antagonists | shares compounds with NPY-Y2 antag | HEK293 NPY-Y2 CNG channel, membrane potential fluorescence | inhibition, % at 2.8 µM | 710 compounds, 32% hits;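 active = mean inhibition of triplicate wells above the hit cutoff set in the primary screen, cut at about 17% in these data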;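 note: 0% = DMSO with NPY challenge and 100% = BIIE0246 high control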
The depositor's hits bear a star; x = not tested or not shown. Compounds with a hit are over-represented: about 1.8% of the library has one in this group of screens.

SMILES	NPY-Y2 antag	NPY-Y1 antag	NPY1 pot ag	NPY-Y2 PAM-ag	others
CN(C)c1cc[n+](/C(C(=S)Nc2ccc(SC(F)F)cc2)=C(/[O-])c2ccccc2)cc1	x	0	9	7
COC(=O)[C@H](CC(C)C)NC(=O)NCc1ccc(Cl)cc1	x	x	9	-12
OC(COc1ccc(OCc2ccccc2)cc1)CN1CCOCC1 (stereo unspecified)	2	1	-5	8
CCN1CCN(C(=S)Nc2ccc3nc4n(c(=O)c3c2)CCCCC4)CC1	x	0	-10	0
COc1ccc(/C=N/NC(=O)c2cccnc2)c(C(=O)O)c1OC	x	x	13	3
Cc1ccc(C(C(=O)NCc2ccco2)N(CCc2ccccc2)C(=O)Cn2nnc3ccccc32)o1 (stereo unspecified)	32*	19	2	0	NPY-Y1 antag ct=20*;NPY-Y2 ant conf=11
CC12CCC(C(=O)N(Cc3ccccc3)Cc3ccccc3)(OC1=O)C2(C)C (stereo unspecified)	18*	19	-37	-31	NPY-Y1 antag ct=16;NPY-Y2 ant conf=15
Cc1cc(C)n2nc(N)c(N=Nc3ccc(Cl)cc3)c2n1	2	-2	-2	7
C=CCc1ccccc1OCC(O)CN1CCN(c2ccccc2F)CC1 (stereo unspecified)	5	-12	95*	87*
O=C1C2CC=C(Cl)CC2C(=O)N1CC1Cc2ccccc2CO1 (stereo unspecified)	28*	11	-5	-26	NPY-Y1 antag ct=9;NPY-Y2 ant conf=23*
Cc1ccc(Cl)cc1NC(=O)COC(=O)c1ccccc1O	x	x	-11	-2
CCCCn1c(SCC(=O)N2CCN(c3ccccc3)CC2)nc2ccsc2c1=O	20*	6	-5	-4	NPY-Y1 antag ct=25*;NPY-Y2 ant conf=14
Cc1ccc(-c2cc(C(F)F)n3ncc(C(=O)N4CCN(c5ccccn5)CC4)c3n2)cc1	20*	6	-28	-7	NPY-Y1 antag ct=19;NPY-Y2 ant conf=17
CCNC(=S)N/N=C/c1cc(C)n(-c2ccc(Cl)cc2)c1C	x	6	-17	-15
Nc1ccc2c(c1)C(=O)C(=O)c1ccccc1-2	48*	9	-9	-3	NPY-Y1 antag ct=17;NPY-Y2 ant conf=35*
COc1ccccc1OCC(O)Cn1c(=N)n(CCN2CCCCC2)c2ccccc21 (stereo unspecified)	45*	17	-53	-7	NPY-Y1 antag ct=31*;NPY-Y2 ant conf=39*
CCCOC(=O)c1cccc(Nc2nc(-c3cccnc3)nc3ccccc23)c1	-2	-6	-1	6
COc1ccc(/C=C/C(=O)C2(O)CCCCC2)cc1OC	x	-5	5	2
COc1ccc(OCC(=O)Nc2cccc3cccnc23)cc1	48*	12	-10	-4	NPY-Y1 antag ct=11;NPY-Y2 ant conf=24*
CN(c1ccccc1)c1nc(N)c([N+](=O)[O-])c(NCCO)n1	x	x	4	-5
COc1ccccc1CNC(=O)CSc1ccc(C)cc1	28*	5	-20	13	NPY-Y1 antag ct=0;NPY-Y2 ant conf=4
Cc1ccc2nc(Cl)c(CN(Cc3cccs3)C(=O)C3CC3)cc2c1	19*	18	-39	-12	NPY-Y1 antag ct=15;NPY-Y2 ant conf=12
CCOC(=O)c1nn(-c2ccc(F)cc2)c2nc(-c3ccccc3)c(C#N)c(=O)n12	19*	7	-11	-8	NPY-Y1 antag ct=11;NPY-Y2 ant conf=8
Cc1cccc(CSC2=NCCN2C(=O)c2ccc(Br)o2)c1	20*	13	-18	-17	NPY-Y1 antag ct=17;NPY-Y2 ant conf=31*
COc1ccc(-c2noc(C(=O)NCc3ccc(F)cc3)n2)cc1OC	x	10	-30	-14
SMILES	NPY-Y2 antag	NPY-Y1 antag	NPY1 pot ag	NPY-Y2 PAM-ag	others
CCn1c(SCC(=O)NCc2ccccc2)nc2nc3c(cc2c1=O)CCCC3	x	2	0	-13
Cc1ccc(CSc2ncnc3ccccc23)cc1	x	17	-15	-7
O=P(CCCCCCCCCP(=O)(c1ccccc1)c1ccccc1)(c1ccccc1)c1ccccc1	18*	-7	27	-16	NPY-Y1 antag ct=2;NPY-Y2 ant conf=111*
CCCCN1C(=O)/C(=C/C=C2\Oc3ccccc3N2CC)SC1=S	x	-2	6	-4
COC(=O)[C@H](C)NC(=O)Nc1cccc(Br)c1	x	x	3	-5
O=C(O)CNC(=S)N(Cc1ccccc1)Cc1cccs1	x	8	-3	0
OC(CCN1CCCCC1)(c1ccccc1)C1CCCCC1 (stereo unspecified)	20*	13	-34	1	NPY-Y1 antag ct=6;NPY-Y2 ant conf=12
CCOc1ccc2nc(NCCNC(=O)C(C)C)c(C)cc2c1	9	2	-8	-8
CC(=O)N(C(C)=O)N1C(=O)C2C3c4ccccc4C(c4ccccc43)C2C1=O (stereo unspecified)	x	-1	2	-2
Cc1nc2c3ccccc3nc(SCC(=O)c3ccc(Cl)cc3)n2n1	27*	13	5	-5	NPY-Y1 antag ct=21*;NPY-Y2 ant conf=15
CC1CC(N(C(=O)c2ccccc2Cl)c2ccccc2)c2ccccc2N1 (stereo unspecified)	18*	8	3	-13	NPY-Y1 antag ct=62*;NPY-Y2 ant conf=72*
c1ccc2c(c1)OC(CCCN1CCCCC1)c1ccccc1S2 (stereo unspecified)	17*	40*	-66	-21
Cc1noc(C)c1-c1nc(CS(=O)(=O)c2ccccc2)no1	x	x	7	4
CCOC(=O)CSc1ncc(OC)c(Sc2ccc(Cl)cc2)n1	21*	14	-34	-19	NPY-Y1 antag ct=4;NPY-Y2 ant conf=9
O=C(/C=C/c1cccc(Cl)c1)c1nc2ccccc2[nH]1	18*	3	4	-10	NPY-Y1 antag ct=12;NPY-Y2 ant conf=34*
COc1cccc(C2C(C(N)=O)=C(C)Nc3nc(-c4ccccc4Cl)nn32)c1 (stereo unspecified)	20*	-3	6	11	NPY-Y1 antag ct=-2;NPY-Y2 ant conf=1
O=C(Nc1ccccc1)c1sccc1Oc1ccc([N+](=O)[O-])cc1F	x	6	-3	1
Cc1ccc(C(=O)Nc2ccc(S(=O)(=O)NCc3ccco3)cc2)cc1	2	1	15	-9
Cc1ccc2sc(N(CCCN(C)C)C(=O)c3nc4ccccc4s3)nc2c1C	x	7	-17	-7
Cc1cccc(-c2cc(C(=O)Nc3ccc4c(c3)OCCO4)c3ccccc3n2)c1	26*	3	-76	-34	NPY-Y1 antag ct=26*;NPY-Y2 ant conf=43*
O=c1n(Cc2ccc(Cl)cc2)c2sc3c(c2c2ncnn12)CCCC3	41*	0	-31	-15	NPY-Y1 antag ct=22*;NPY-Y2 ant conf=32*
COC(=O)c1ccc(OC)c(CSc2nnc(COc3cccc(C)c3)o2)c1	23*	4	-25	-9	NPY-Y1 antag ct=17;NPY-Y2 ant conf=12
COc1ccc(C(C(=O)NC2CCCC2)N(C(=O)c2ccoc2C)c2ccc(C)cc2)cc1 (stereo unspecified)	19*	20	-17	-19	NPY-Y1 antag ct=6;NPY-Y2 ant conf=4
O=C1c2ccccc2NC(c2ccc(Cl)cc2Cl)N1Cc1ccccc1 (stereo unspecified)	28*	14	-12	-16	NPY-Y1 antag ct=6;NPY-Y2 ant conf=11
COc1ccc(/C=C2\CCc3ccccc3C2=O)cc1Cn1nc(C)cc1C	18*	8	9	-10	NPY-Y1 antag ct=9;NPY-Y2 ant conf=4
CC(C)c1nc2c(c(=O)c3ccccc3n2C)c(=O)n1CCc1ccccc1	x	x	-4	-26
Cn1c(CSCc2ccccc2Cl)n[nH]c1=S	x	3	9	-6
